Source: PubChem (several laboratories)
Calpain2 inh – inhibitors of pig calpain II | AID 1236 | inhibition, % at 16 µM | 0.37% of 220,000 active | purified calpain II, fluorogenic peptide substrate, 30 min;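 active = inhibition above about 50%, limit read from the data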
Wee1 degr inh – blocks degradation of human Wee1 kinase. P30291. HeLa Luc-Wee1K328M stability, luciferase luminescence; 100% = proteasome inhibitor MG132 effect. reporter increase, % at 5 µM. 1.2% of 220,000 active. AID 1321;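 active = activation above the mean of all tested compounds plus 3 SD, set per screening run, cut at about 8.8% in these data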;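 also: cells exposed to compound for 20 h before luminescence read; 0% = DMSO alone and 100% = MG132 at 30 µM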
TNF death inh – TNF-alpha cell death inhibition in Jurkat FADD-/- cells; Jurkat FADD-/- TNF necroptosis rescue, ATP luminescence, 24 h; 0 = TNF only, 100 = no-TNF cells; activation (protection from cell death), % at 10 µM; 0.068% of 220,000 active;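 active = activation, meaning protection from cell death, of at least 50% relative to plate controls; inactive = activation below 50%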;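 also: necroptosis triggered by 40 ng/mL TNF-alpha added together with compound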
zVAD death inh – blocks zVAD induced death of L929 cells. L929 zVAD necroptosis rescue, ATP luminescence, 24 h; with zVAD 60 µM. viability rescue, % at 10 µM. 0.38% of 220,000 active;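 active = activation, scaled between plate controls, above about 75%, limit read from the data; inactive = activation under that limit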;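 also: 0% = zVAD with DMSO and 100% = DMSO alone without zVAD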
RBBP9 inhibitor – human RBBP9 hydrolase inhibition. O75884. recombinant RBBP9, FP-Rh probe fluorescence polarization. inhibition, % at 7.94 µM. 0.2% of 220,000 active. AID 1515;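 active = inhibition above the campaign mean of all tested compounds plus 3 SD, cut at about 14% in these data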;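 also: plate controls were DMSO wells with RBBP9 for no effect and wells lacking RBBP9 protein for full effect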
Target sequence (O75884 whole entry, looked up): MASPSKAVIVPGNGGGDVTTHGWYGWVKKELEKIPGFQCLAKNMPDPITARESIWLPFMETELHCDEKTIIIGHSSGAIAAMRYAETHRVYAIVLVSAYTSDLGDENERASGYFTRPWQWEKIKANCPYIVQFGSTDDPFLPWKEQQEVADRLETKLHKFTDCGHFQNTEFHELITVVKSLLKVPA
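Controls: DMSO-treated enzyme wells and wells lacking RBBP9 | Material: RBBP9 protein | Technique: Fluorescence polarization | Replication: Single well per compound, no replicates | Buffer or medium: Tris-NaCl-Pluronic buffer, pH 8.0 | Timing: 30 min compound preincubation, 45 min probe labeling, 25 °C | Read-out basis: Percent inhibition from mP, scaled between DMSO and no-protein wells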
Pf gametocyte – inhibitors of late stage P. falciparum gametocyte viability; P. falciparum stage V gametocytes, ATP luminescence, 24 h; inhibition, % at 10.9 µM; 0.065% of 150,000 active; AID 743093;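 active = inhibition above the mean plus 3 SD of compounds within the control limits, set per campaign, cut at about 38% in these data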;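 also: 0% = DMSO wells and 100% = medium only without gametocytes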
RBBP9 inh conf – human RBBP9 inhibition, confirmation. shares compounds with RBBP9 inhibitor. recombinant RBBP9, FP-Rh probe fluorescence polarization. inhibition, % at 7.94 µM. 36% of 410 active. AID 1537;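 active = inhibition above the hit cutoff derived for the primary screen, cut at about 15% in these data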;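 also: 0% = RBBP9 with DMSO and 100% = wells lacking RBBP9 protein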
Starred values were filed as active, the others as inactive; . = no result shown. A selection: hits, their analogues and other compounds. The true share with any hit is near 2.1%.

SMILES | Calpain2 inh | Wee1 degr inh | TNF death inh | zVAD death inh | RBBP9 inhibitor | Pf gametocyte | RBBP9 inh conf
N#CCc1cnc2ccccc2n1 | 5.7 | -0.5 | 3.4 | 0.3 | 16.4* | . | 1.7
COc1cccc(CNC(=O)Cn2nc(C)c([N+](=O)[O-])c2C)c1 | . | . | . | . | . | 8.3 | .
O=C(Nc1ccc(F)cc1)Nc1ccccc1F | 19.4 | -0.4 | -0.4 | 0.6 | -10.2 | 1.6 | .
CCN(CC)CCC#CC(O)(c1ccccc1)c1ccccc1 | 8.9 | -0.5 | 1.9 | -0.6 | -11.1 | -2.1 | .
NC(N)=N/N=C/c1ccc(OCc2ccc(Cl)cc2)cc1 | 34.1 | -1.5 | -26.2 | 0.0 | 19.1* | . | 6.5
CC(=O)c1sc2nc(-c3ccco3)ccc2c1N | -34.4 | 0.2 | -8.1 | 5.4 | 20.9* | -5.2 | 35.1*
CCC(=O)Nc1ccc2c(c1)N(C(C)=O)c1ccccc1CC2 | . | . | . | . | . | -6.6 | .
